Experimental data reported in ChEMBL document CHEMBL1158053, “Polyoxygenated sterols from the Formosan soft coral Sinularia gibberosa” (J Nat Prod, 2006).
Values after ≈ are worked out from the molar mass of the structure shown. Active and inactive are the calls of the source. The rule behind the calls is not given here.

Experiments:
RAW264.7 [1] = test: Cytotoxicity against mouse RAW264.7 cells assessed as cell loss at 100 uM by trypan blue staining; format: cell-based; conditions: raw264.7, 100 µM
In short: (§1)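 RAW 264.7 macrophages (DMEM, 10% heat-inactivated FBS, 37 °C, 5% CO2) were exposed to compound at 10 or 100 µM alongside the LPS-activation protocol. Viability was scored by trypan blue staining.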

A549 = test: Cytotoxicity against human A549 cells by MTT assay; format: functional, cell-based
In short: (§2)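 ATCC-sourced tumour lines (HepG2, MCF7, MDA-MB-231, A-549) were tested with the MTT colorimetric method.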

RAW264.7 [2] = test: Cytotoxicity against mouse RAW264.7 cells assessed as decrease in beta-actin at 100 uM by trypan blue staining; format: cell-based; conditions: raw264.7, 100 µM
MDA-MB-231 = test: Cytotoxicity against human MDA-MB-231 cells by MTT assay; format: functional, cell-based; in short: as §2
RAW264.7 [3] = test: Antiinflammatory activity against LPS-stimulated mouse RAW264.7 cells assessed as inhibition of COX2 expression at 10 uM after 16 hrs by immunoblot analysis relative to control; format: functional; set-up: scale not given: the % may be the effect or the level left
In short: (§3)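 RAW 264.7 murine macrophages (ATCC TIB-71) grown in DMEM with 10% heat-inactivated FBS, 37 °C, 5% CO2. Cells activated with E. coli LPS (0.01 µg/mL) for 16 h with or without compound. Lysates were loaded at equal protein and analysed by SDS-PAGE and Western blot. Antibodies were anti-iNOS and anti-COX-2 (1:1000, 180 min), with β-actin reprobe as loading control. ECL detection. Intensity expressed relative to LPS-only group (100%); mean ± SD, n = 3.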

RAW264.7 [4] = test: Antiinflammatory activity against LPS-stimulated mouse RAW264.7 cells assessed as inhibition of iNOS expression at 10 uM after 16 hrs by immunoblot analysis relative to control; format: functional; set-up: scale not given: the % may be the effect or the level left; in short: as §3
MCF7 = test: Cytotoxicity against human MCF7 cells by MTT assay; format: functional, cell-based; in short: as §2
RAW264.7 [5] = test: Cytotoxicity against mouse RAW264.7 cells assessed as cell survival at 10 uM by trypan blue staining; format: cell-based; conditions: raw264.7, 10 µM; in short: as §1
[6] = Cytotoxicity against human Hep G2 cells by MTT assay; format: functional, cell-based; conditions: HepG2; in short: as §2

Compound	Activity (RAW264.7 [1])	IC50 (A549)	Activity (RAW264.7 [2])	IC50 (MDA-MB-231)	Activity (RAW264.7 [3])	Activity (RAW264.7 [4])	IC50 (MCF7)	Activity (RAW264.7 [5])	IC50 [6]
C=C(CC[C@@H](C)[C@H]1CC[C@H]2[C@@H]3CC(=O)[C@]4(O)C[C@@H](O)C[C@H](O)[C@]4(C)[C@H]3CC[C@]12C)C(C)C [GIBBEROKETOSTEROL]	38.4%	14.5 µg/mL (≈ 32.5 µM)	Active	14.4 µg/mL (≈ 32.2 µM)	68.3%	44.5%	14.1 µg/mL (≈ 31.6 µM)	Non-toxic	13 µg/mL (≈ 29.1 µM)
C=C(/C=C/[C@@H](C)[C@H]1CC[C@H]2[C@@H]3CC(=O)[C@H]4C[C@@H](O)C[C@H](O)[C@]4(C)[C@H]3CC[C@]12C)C(C)C [GIBBEROKETOSTEROL C]		> 30 µg/mL		> 30 µg/mL			> 30 µg/mL		> 30 µg/mL
C=C(CC[C@@H](C)[C@H]1CC[C@H]2[C@@H]3C[C@@H]4O[C@@]45C[C@@H](O)C[C@H](O)[C@]5(C)[C@H]3CC[C@]12C)C(C)C [GIBBEROEPOXYSTEROL]		15.5 µg/mL (≈ 36 µM)		15.9 µg/mL (≈ 36.9 µM)					
C=C(/C=C/[C@@H](C)[C@H]1CC[C@H]2[C@@H]3CC(=O)[C@]4(O)C[C@@H](O)C[C@H](O)[C@]4(C)[C@H]3CC[C@]12C)C(C)C [GIBBEROKETOSTEROL B]		> 30 µg/mL		> 30 µg/mL	inactive	inactive	> 30 µg/mL	Non-toxic	> 30 µg/mL
